Data: publication PMC12799544 (Molecular Pharmacology, 2025)
Where “and” joins values, the source holds several entries; their conditions need not be identical. Equal entries are not always repeated. Values belong to the compound of their own block, whether it stands above or below them.

Columns and labels:
RyR1 [1] = biological target: T1, RyR1 (Sus scrofa, UniProt P16960); assay: [3H]-ryanodine ligand binding assay, skeletal SR membrane; parameters: species or system porcine
Procedure, shortened: (§1)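 Porcine skeletal SR (1 mg/mL) was incubated 3 h at 37 °C with 10 nM [3H]-ryanodine and compound in 20 mM PIPES pH 7.0, 150 mM KCl, 5 mM ATP, 0.1 μM calmodulin and 0.1 μM free Ca (1 mM EGTA). Nonspecific binding used 15 μM cold ryanodine; maximal binding used 5 mM AMP-PNP plus 20 mM caffeine. Bound label was counted by filtration and scintillation, normalized to vehicle; 4-parameter fit.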

RyR2 [2] = biological target: T2, RyR2 (Sus scrofa, UniProt A0A5G2R1W3); assay: [3H]-ryanodine ligand binding assay, cardiac SR membrane; parameters: species or system porcine
Procedure, shortened: as §1, with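 “Porcine cardiac” for “Porcine skeletal”, “SR (3” for “SR (1”, “with 7.5” for “with 10”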

RyR2 [3] = biological target: T2, RyR2; assay: RyR2 single-channel recording in artificial lipid bilayers; assay type: biochemical, porcine
Procedure, shortened: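 Porcine cardiac SR vesicles were fused into PE:PS:PC (5:3:2) bilayers with symmetric 250 mM Cs+ and TES pH 7.4. The cis side held 0.1 μM free Ca (CaCl2/BAPTA) plus 2 mM ATP, at 23 ± 2 °C and +40 mV. Compound (0.01–10 or 1–100 μM) was added cis with DMSO <0.1%. Po came from 30–60 s at a 50% threshold, relative to vehicle on the same channel. Dwell times were fitted with 2 exponentials; 4-parameter fit.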

RyR2 [4] = biological target: RyR2 (Mus musculus, UniProt E9Q401); assay: Ca spark assay in permeabilized ventricular cardiomyocytes; assay type: cell-based, C57BL/6J mice; conditions: for Concentration dependence of Ca spark frequency: increasing concentrations
Procedure, shortened: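 Mouse ventricular myocytes (C57BL/6J, 12–18 weeks, both sexes) attached 10 min on laminin at room temperature, saponin-permeabilized (40 μg/mL, 40 s), then bathed 15 min in pH 7.2 internal solution (5 mM MgATP, 0.5 mM EGTA, 0.12 mM CaCl2, Fluo-4) with 0.1% DMSO or test compound. Confocal x-t sparks in brick-shaped cells; caffeine used as reference activator. Hierarchical mixed-effects statistics; 4-parameter concentration-response fit.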

Caco-2 cell monolayer = assay: Caco-2 bidirectional permeability assay; assay type: in vitro ADME, human; conditions: recovery
Procedure, shortened: (§2)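 Caco-2 monolayers (passages 55–65) grown 21 days on 0.4 μm Transwell inserts and used only above 1000 Ω·cm2 TEER. Compound at 10 μM in HBSS (<1% DMSO) was dosed apically or basally. Samples at 0 and 2 h were analyzed by LC-MS for Papp, efflux ratio and recovery. Integrity was checked afterwards by lucifer yellow flux (≤0.5%).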

[5] = Caco-2 bidirectional permeability assay; assay type: in vitro ADME, human; conditions: human, Caco-2, pH 7.4
Procedure, shortened: as §2

[6] = Parallel artificial membrane permeability assay; assay type: in vitro ADME
Procedure, shortened: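 Donor compound at 500 μM in PBS pH 7.4 with TPGS, across hydrophobic membranes pretreated with 1% lecithin in n-dodecane, into PBS acceptor. Incubated 14–18 h at room temperature in a humidified chamber. Donor and acceptor were quantified by LC-MS; Papp, percent recovery and percent diffusion came from ratio formulas.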

RyR1 [7] = biological target: T1, RyR1; assay: RyR1 single-channel recording in artificial lipid bilayers; assay type: biochemical, porcine
Procedure, shortened: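 Porcine longissimus dorsi SR vesicles were fused into PE:PS:PC (5:3:2) bilayers with symmetric 250 mM Cs+ and TES pH 7.4. The cis side held 0.1 μM free Ca (CaCl2/BAPTA) plus 2 mM ATP, at 23 ± 2 °C. Compound was added cis by aliquot or local perfusion, DMSO <0.1%. Po came from 30–60 s recordings, 50% amplitude threshold, 1 kHz filter. Nonlinear 4-parameter concentration-response fit.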

RyR2 [8] = conditions: cited from earlier work

T2 sequence (A0A5G2R1W3 20-4900): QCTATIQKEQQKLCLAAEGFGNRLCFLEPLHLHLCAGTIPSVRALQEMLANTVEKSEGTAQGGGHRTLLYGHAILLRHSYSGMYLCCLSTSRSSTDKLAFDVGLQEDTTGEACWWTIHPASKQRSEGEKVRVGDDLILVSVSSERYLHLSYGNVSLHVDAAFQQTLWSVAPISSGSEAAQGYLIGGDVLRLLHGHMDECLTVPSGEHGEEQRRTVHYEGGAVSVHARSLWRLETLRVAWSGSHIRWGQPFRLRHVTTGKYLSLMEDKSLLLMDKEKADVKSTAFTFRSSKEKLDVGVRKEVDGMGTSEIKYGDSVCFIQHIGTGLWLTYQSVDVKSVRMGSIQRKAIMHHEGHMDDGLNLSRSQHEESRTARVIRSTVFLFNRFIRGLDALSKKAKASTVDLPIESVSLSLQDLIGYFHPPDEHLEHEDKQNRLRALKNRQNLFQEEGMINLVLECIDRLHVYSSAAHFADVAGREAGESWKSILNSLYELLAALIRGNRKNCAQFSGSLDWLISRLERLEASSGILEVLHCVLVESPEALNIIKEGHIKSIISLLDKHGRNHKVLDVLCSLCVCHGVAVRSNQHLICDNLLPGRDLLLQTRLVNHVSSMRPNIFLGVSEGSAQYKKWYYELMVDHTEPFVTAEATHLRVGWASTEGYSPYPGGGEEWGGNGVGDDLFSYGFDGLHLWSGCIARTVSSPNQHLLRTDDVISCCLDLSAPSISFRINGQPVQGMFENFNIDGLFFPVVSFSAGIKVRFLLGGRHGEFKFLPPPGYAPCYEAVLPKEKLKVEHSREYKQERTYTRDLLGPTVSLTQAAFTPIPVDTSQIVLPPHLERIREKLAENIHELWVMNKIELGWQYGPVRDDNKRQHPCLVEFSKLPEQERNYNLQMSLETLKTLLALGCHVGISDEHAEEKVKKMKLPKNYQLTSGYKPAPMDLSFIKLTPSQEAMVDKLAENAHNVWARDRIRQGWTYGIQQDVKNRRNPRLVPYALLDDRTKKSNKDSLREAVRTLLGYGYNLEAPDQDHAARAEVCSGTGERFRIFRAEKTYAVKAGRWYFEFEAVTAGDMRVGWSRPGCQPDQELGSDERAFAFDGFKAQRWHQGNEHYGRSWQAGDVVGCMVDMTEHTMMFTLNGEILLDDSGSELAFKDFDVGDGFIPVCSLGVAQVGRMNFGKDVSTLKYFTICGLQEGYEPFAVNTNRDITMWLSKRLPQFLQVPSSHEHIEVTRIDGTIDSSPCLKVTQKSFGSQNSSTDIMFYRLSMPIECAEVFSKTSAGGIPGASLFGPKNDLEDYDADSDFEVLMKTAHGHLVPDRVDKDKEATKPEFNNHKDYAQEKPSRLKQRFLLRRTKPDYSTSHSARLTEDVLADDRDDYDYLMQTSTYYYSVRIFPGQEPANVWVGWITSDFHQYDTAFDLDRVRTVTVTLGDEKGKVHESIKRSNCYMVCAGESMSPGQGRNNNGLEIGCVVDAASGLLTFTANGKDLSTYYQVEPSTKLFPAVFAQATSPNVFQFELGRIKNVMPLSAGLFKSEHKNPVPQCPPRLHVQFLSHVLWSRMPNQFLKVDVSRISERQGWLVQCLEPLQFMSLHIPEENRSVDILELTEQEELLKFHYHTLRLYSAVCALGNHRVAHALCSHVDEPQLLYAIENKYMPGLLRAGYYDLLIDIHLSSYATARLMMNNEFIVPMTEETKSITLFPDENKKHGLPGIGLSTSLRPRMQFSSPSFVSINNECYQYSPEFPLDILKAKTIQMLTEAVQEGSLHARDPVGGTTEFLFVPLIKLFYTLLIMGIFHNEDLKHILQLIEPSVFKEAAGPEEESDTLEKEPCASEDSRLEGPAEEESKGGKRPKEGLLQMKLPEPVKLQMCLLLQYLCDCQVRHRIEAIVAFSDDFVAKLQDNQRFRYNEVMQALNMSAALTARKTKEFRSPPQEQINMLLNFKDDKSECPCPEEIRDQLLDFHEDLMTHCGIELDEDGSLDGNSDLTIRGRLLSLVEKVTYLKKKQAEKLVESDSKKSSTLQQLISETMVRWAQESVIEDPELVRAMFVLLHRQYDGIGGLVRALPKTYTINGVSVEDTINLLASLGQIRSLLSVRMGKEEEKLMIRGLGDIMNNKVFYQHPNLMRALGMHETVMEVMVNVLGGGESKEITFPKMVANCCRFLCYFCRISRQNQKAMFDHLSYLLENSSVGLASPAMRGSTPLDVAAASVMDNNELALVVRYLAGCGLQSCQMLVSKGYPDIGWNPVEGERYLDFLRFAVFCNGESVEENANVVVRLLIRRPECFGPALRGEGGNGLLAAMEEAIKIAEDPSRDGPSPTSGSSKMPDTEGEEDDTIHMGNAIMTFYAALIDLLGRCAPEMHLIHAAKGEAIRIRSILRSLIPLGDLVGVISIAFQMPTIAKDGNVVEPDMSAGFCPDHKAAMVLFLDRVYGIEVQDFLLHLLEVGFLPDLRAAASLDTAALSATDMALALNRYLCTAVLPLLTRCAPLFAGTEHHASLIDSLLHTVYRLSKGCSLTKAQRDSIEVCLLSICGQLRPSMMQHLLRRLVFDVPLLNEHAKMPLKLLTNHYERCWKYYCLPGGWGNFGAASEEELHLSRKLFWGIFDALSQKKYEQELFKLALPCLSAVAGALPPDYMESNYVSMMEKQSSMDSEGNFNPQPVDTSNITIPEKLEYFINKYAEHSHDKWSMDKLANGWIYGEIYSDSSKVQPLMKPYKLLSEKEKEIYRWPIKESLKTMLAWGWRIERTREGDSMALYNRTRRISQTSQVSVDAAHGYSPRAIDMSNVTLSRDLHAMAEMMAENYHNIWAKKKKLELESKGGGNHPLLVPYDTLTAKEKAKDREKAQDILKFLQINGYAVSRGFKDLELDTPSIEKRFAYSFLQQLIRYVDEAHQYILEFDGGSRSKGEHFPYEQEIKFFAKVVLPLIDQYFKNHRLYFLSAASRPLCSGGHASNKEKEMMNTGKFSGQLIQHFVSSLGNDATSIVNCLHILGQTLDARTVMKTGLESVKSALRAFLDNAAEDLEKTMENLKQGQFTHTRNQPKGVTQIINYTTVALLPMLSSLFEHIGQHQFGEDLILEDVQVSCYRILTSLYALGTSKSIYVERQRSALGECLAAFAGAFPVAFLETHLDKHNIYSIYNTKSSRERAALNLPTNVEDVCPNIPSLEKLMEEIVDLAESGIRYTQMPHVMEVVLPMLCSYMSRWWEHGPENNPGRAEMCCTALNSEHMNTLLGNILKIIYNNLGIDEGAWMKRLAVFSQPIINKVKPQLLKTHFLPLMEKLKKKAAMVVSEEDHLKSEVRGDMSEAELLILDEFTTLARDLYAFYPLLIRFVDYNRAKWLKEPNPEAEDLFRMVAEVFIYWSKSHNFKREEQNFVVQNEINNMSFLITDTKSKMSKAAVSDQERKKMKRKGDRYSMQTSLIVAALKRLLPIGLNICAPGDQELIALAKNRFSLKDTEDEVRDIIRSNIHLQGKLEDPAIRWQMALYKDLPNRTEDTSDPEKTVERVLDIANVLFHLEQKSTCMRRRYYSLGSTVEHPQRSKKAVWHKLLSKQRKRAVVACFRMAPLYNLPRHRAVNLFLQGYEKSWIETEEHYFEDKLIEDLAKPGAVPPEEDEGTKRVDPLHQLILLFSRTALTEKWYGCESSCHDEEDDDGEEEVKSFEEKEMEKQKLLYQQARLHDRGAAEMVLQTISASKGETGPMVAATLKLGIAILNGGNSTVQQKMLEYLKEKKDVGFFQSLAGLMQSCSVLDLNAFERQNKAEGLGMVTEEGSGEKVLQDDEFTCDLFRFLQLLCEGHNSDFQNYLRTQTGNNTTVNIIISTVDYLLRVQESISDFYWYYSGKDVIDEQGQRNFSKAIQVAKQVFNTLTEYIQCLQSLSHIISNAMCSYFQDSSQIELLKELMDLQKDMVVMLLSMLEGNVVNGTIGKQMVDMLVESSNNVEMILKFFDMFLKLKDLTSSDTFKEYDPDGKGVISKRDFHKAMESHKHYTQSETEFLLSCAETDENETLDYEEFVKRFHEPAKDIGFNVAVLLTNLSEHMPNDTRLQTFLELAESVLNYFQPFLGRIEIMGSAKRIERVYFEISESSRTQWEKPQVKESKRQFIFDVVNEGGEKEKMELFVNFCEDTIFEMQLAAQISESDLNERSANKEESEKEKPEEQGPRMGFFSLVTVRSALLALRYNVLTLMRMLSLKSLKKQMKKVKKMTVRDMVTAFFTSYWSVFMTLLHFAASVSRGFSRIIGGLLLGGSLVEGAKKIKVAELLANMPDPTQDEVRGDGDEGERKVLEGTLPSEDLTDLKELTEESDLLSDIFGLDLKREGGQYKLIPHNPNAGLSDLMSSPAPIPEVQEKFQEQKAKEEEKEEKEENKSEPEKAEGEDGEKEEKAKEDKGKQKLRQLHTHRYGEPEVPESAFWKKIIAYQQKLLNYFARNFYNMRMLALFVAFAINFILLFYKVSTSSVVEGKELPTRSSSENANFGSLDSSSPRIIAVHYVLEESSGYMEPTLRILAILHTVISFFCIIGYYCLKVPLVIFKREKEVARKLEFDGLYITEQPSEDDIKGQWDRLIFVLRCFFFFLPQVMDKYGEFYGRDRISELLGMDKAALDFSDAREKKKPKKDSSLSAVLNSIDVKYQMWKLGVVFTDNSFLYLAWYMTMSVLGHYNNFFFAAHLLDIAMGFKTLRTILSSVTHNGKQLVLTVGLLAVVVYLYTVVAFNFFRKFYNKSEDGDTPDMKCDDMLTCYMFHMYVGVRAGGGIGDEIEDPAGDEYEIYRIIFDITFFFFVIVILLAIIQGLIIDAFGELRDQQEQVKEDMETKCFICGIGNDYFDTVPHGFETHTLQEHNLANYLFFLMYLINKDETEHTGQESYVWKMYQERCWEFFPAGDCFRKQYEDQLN

- EC50 (RyR1 [1]): ~9 µM
- Emax (RyR1 [1]; read-out: Emax, increase of [3H]-ryanodine binding to RyR1 normalized to vehicle): ~17%
- EC50 (RyR2 [2]): ~46 µM
- Emax (RyR2 [2]; read-out: Emax, increase of [3H]-ryanodine binding to RyR2 normalized to vehicle): ~29%
- IC50 (RyR2 [3]): ~32.2 µM
- EC50 (RyR2 [3]; EC50, activation of RyR2 single-channel Po, pCa 7, 2 mM ATP, +40 mV, 95% CI 1.4–63.1 μM): ~30 µM and ~32.2 µM
- Mean closed duration (RyR2 [3]; activert ≥50 μM versus vehicle): decreased
- Mean open duration (RyR2 [3]; activert ≥50 μM versus vehicle): without altering
- Potency on RyR2 compared with ent-verticilide (fold less potent) (RyR2 [3]; compared with ent-verticilide): ~100 fold
- Emax (RyR2 [3]; read-out: Emax, partial activation of RyR2 single-channel Po): ~34%
- Average duration of the Ca spark (RyR2 [4]; 25 μM): modestly increased
- Overall RyR2-mediated SR Ca leak (RyR2 [4]; 25 μM): elevated
- Reduction of SR Ca load (amplitude of caffeine-induced Ca transient) (RyR2 [4]; 25 μM): ~10%
- Size (amplitude or width) of the average Ca spark (RyR2 [4]; 25 μM): without changes
- Ca spark frequency versus vehicle (RyR2 [4]; 25 μM, 15 min, permeabilized cardiomyocytes): increase
- Distribution of Ca spark duration compared with DMSO control (RyR2 [4]; 100 μM activert): prolonged
- Concentration dependence of Ca spark frequency (RyR2 [4]): dose-dependent increase
- %R (A-B) (Caco-2 cell monolayer; apical-to-basal): 101%
- %R (B-A) (Caco-2 cell monolayer; basal-to-apical): 80%
- Papp A→B at 2 h, 10 µM [5]: 0.4 ×10⁻⁶ cm/s
- Papp B→A at 2 h, 10 µM [5]: 1.1 ×10⁻⁶ cm/s
- Papp at 2 h, 10 µM [5]: < 1 ×10⁻⁶ cm/s
- efflux ratio at 2 h, 10 µM [5]: 2.73
- % Diffusion ([6]; PAMPA): 7%
- %R ([6]; PAMPA recovery): 92%
- Papp at 500 µM ([6]; PAMPA, pH 7.4, Permeability (experimental permeability rate)): < 2 ×10⁻⁶ cm/s
- EC50 (RyR1 [7]): ~10.5 µM
- Emax (RyR1 [7]; read-out: Emax, increase of RyR1 single-channel Po): ~14.4%
Compound: CCCCC[C@@H]1OC(=O)[C@@H](C)N(C)C(=O)[C@H](CCCCC)OC(=O)[C@@H](C)N(C)C(=O)[C@H](CC(=O)O)OC(=O)[C@@H](C)N(C)C(=O)[C@H](CCCCC)OC(=O)[C@@H](C)N(C)C1=O [activert, 2-((2S,5R,8S,11R,14S,17R,20S,23R)-4,5,10,11,16,17,22,23-Octamethyl-3,6,9,12,15,18,21,24-octaoxo-8,14,20-tripentyl-1,7,13,19-tetraoxa-4,10,16,22-tetraazacyclotetracosan-2-yl)acetic acid]

- Ca spark duration with caffeine (RyR2 [4]; 1 mM caffeine): many long-lasting sparks
- Concentration dependence of Ca spark frequency (RyR2 [4]): dose-dependent response
Compound: Cn1c(=O)c2c(ncn2C)n(C)c1=O [caffeine, reference compound]

Compound: O=C1CN(/N=C/c2ccc(-c3ccc([N+](=O)[O-])cc3)o2)C(O)=N1 [dantrolene]
- Maximal inhibition of RyR2 (RyR2 [8]): ~50%
